{
  "source": "ChEMBL document CHEMBL3616436",
  "about": "“Synthesis, cytotoxicity and antimicrobial activity of thiourea derivatives incorporating 3-(trifluoromethyl)phenyl moiety” (Eur J Med Chem, 2015)",
  "key": {"Bacillus subtilis": {"test_system": "Bacillus subtilis", "assay": "Antimicrobial activity against Bacillus subtilis ATCC 6633 at 400 ug after 18 hrs by disc-diffusion method", "format": "functional", "conditions": "ATCC 6633, 18 h, read-out: IZ", "outline": "(§1)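 Disc diffusion on Mueller-Hinton II agar per CLSI; 9 mm paper discs loaded with 400 µg compound from DMSO solution, dried, placed on agar; growth inhibition zone diameter read after 18 h at 35°C.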"}, "[1]": {"test_system": "Mycobacterium tuberculosis", "assay": "Antimycobacterial activity against drug-sensitive Mycobacterium tuberculosis Spec. 192", "format": "functional", "outline": "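Classical test-tube successive-dilution method in Youmans' modification of Proskauer and Beck liquid medium with 10% bovine serum. Inoculum came from 14-day cultures. DMSO stock was 10 mg/mL, diluted geometrically in medium. Tubes were incubated at 37 °C. Concentrations tested were 3.1, 6.2, 12.5, 25, 50 and 100 µg/ml. MIC is the minimum concentration inhibiting growth relative to compound-free tubes.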"}, "Staphylococcus aureus [2]": {"test_system": "Staphylococcus aureus", "assay": "Ratio of ciprofloxacin MIC to compound MIC for hospital methicillin-resistant Staphylococcus aureus 81/05 after 18 hrs by twofold serial microdilution method", "format": "functional", "outline": "(§2)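 Ratio of MICs for ciprofloxacin and test agent, each from twofold serial broth microdilution in Mueller-Hinton broth following CLSI guidelines. DMSO stock was diluted in sterile water to 0.125–512 µg/mL, with a final inoculum of 10^5 CFU/mL.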"}, "[3]": {"test_system": "Staphylococcus epidermidis", "assay": "Ratio of ciprofloxacin MIC to compound MIC for hospital methicillin-resistant Staphylococcus epidermidis […]/[…] after 18 hrs by twofold serial microdilution method", "format": "functional, 16/04"}, "[4]": {"test_system": "Staphylococcus epidermidis", "assay": "Antimicrobial activity against Staphylococcus epidermidis ATCC 35984 after 18 hrs by twofold serial microdilution method", "format": "functional", "conditions": "ATCC 35984, 18 h"}, "Vaccinia virus": {"test_system": "Vaccinia virus", "assay": "Antiviral activity against Human Vaccinia virus ATCC VR-1549 infected in African green monkey Vero 76 cells assessed as reduction of virus-plaque formation after 3 days by crystal violet staining", "format": "functional, organism-based", "conditions": "Orthopoxvirus vaccinia, ATCC VR-1549, Vero, 72 h"}, "[5]": {"test_system": "Staphylococcus epidermidis", "assay": "Antimicrobial activity against hospital methicillin-resistant Staphylococcus epidermidis 31/04 after 18 hrs by twofold serial microdilution method", "format": "functional", "conditions": "31/04, 18 h", "outline": "(§3)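 Twofold serial microdilution in Mueller-Hinton broth. Compound stock was made in DMSO and diluted in sterile water. Tested range was 0.125–512 µg/mL. Final inoculum was 10^5 CFU/mL. Plates were incubated 18 h at 35 °C. MIC is the lowest concentration preventing visible growth.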"}, "[6]": {"test_system": "Staphylococcus epidermidis", "assay": "Antimicrobial activity against Staphylococcus epidermidis ATCC 12228 after 18 hrs by twofold serial microdilution method", "format": "functional", "conditions": "ATCC 12228, 18 h"}, "[7]": {"test_system": "Staphylococcus epidermidis", "assay": "Antimicrobial activity against hospital methicillin-resistant Staphylococcus epidermidis 62/04 after 18 hrs by twofold serial microdilution method", "format": "functional", "conditions": "62/04, 18 h", "outline": "as §3"}, "[8]": {"test_system": "Staphylococcus epidermidis", "assay": "Ratio of ciprofloxacin MIC to compound MIC for hospital methicillin-resistant Staphylococcus epidermidis 151/04 after 18 hrs by twofold serial microdilution method", "format": "functional", "outline": "as §2"}, "Yellow fever virus": {"test_system": "Yellow fever virus", "assay": "Antiviral activity against Yellow fever virus 17D infected in BHK cells assessed as protection against virus-induced cytopathogenicity after 3 to 4 days by MTT assay", "format": "functional, cell-based"}, "[9]": {"test_system": "Staphylococcus epidermidis", "assay": "Antimicrobial activity against hospital methicillin-resistant Staphylococcus epidermidis 151/04 after 18 hrs by twofold serial microdilution method", "format": "functional", "conditions": "151/04, 18 h", "outline": "as §3"}, "[10]": {"test_system": "Vesicular stomatitis virus", "assay": "Antiviral activity against Vesicular stomatitis virus ATCC VR 1540 infected in African green monkey Vero 76 cells assessed as reduction of virus-plaque formation after 2 days by crystal violet staining", "format": "functional, organism-based", "conditions": "ATCC VR 1540, Vero, 48 h"}, "[11]": {"test_system": "Staphylococcus epidermidis", "assay": "Ratio of ciprofloxacin MIC to compound MIC for hospital methicillin-resistant Staphylococcus epidermidis 23/04 after 18 hrs by twofold serial microdilution method", "format": "functional", "outline": "as §2"}, "Staphylococcus aureus [12]": {"test_system": "Staphylococcus aureus", "assay": "Antimicrobial activity against Staphylococcus aureus ATCC 6538 at 400 ug after 18 hrs by disc-diffusion method", "format": "functional", "conditions": "ATCC 6538, 18 h, read-out: IZ", "outline": "as §1"}, "[13]": {"test_system": "Human immunodeficiency virus 1", "assay": "Antiviral activity against HIV1 3B infected in human MT4 cells assessed as protection against virus-induced cytopathogenicity by MTT assay", "format": "functional, organism-based", "conditions": "Human immunodeficiency virus 1, 3B"}, "Staphylococcus aureus [14]": {"test_system": "Staphylococcus aureus", "assay": "Ratio of ciprofloxacin MIC to compound MIC for hospital methicillin-resistant Staphylococcus aureus 522/11 after 18 hrs by twofold serial microdilution method", "format": "functional", "outline": "as §2"}, "[15]": {"test_system": "Staphylococcus epidermidis", "assay": "Antimicrobial activity against hospital methicillin-resistant Staphylococcus epidermidis 16/04 after 18 hrs by twofold serial microdilution method", "format": "functional", "conditions": "16/04, 18 h", "outline": "as §3"}, "Staphylococcus aureus [16]": {"test_system": "Staphylococcus aureus", "assay": "Antimicrobial activity against hospital methicillin-resistant Staphylococcus aureus 53/05 after 18 hrs by twofold serial microdilution method", "format": "functional", "conditions": "53/05, 18 h", "outline": "as §3"}, "Staphylococcus aureus [17]": {"test_system": "Staphylococcus aureus", "assay": "Antimicrobial activity against hospital methicillin-resistant Staphylococcus aureus 57/05 after 18 hrs by twofold serial microdilution method", "format": "functional", "conditions": "57/05, 18 h", "outline": "as §3"}, "Staphylococcus aureus [18]": {"test_system": "Staphylococcus aureus", "assay": "Antimicrobial activity against Staphylococcus aureus ATCC 25923 after 18 hrs by twofold serial microdilution method", "format": "functional", "conditions": "ATCC 25923, 18 h"}, "[19]": {"test_system": "Staphylococcus epidermidis", "assay": "Antimicrobial activity against hospital methicillin-resistant Staphylococcus epidermidis 76/04 after 18 hrs by twofold serial microdilution method", "format": "functional", "conditions": "76/04, 18 h", "outline": "as §3"}, "Micrococcus luteus": {"test_system": "Micrococcus luteus", "assay": "Antimicrobial activity against Micrococcus luteus ATCC 9341 at 400 ug after 18 hrs by disc-diffusion method", "format": "functional", "conditions": "ATCC 9341, 18 h, read-out: IZ", "outline": "as §1"}, "[20]": {"test_system": "Staphylococcus epidermidis", "assay": "Antimicrobial activity against Staphylococcus epidermidis ATCC 35984 at 400 ug after 18 hrs by disc-diffusion method", "format": "functional", "conditions": "ATCC 35984, 18 h, read-out: IZ", "outline": "as §1"}, "Staphylococcus aureus [21]": {"test_system": "Staphylococcus aureus", "assay": "Ratio of ciprofloxacin MIC to compound MIC for hospital methicillin-resistant Staphylococcus aureus 54/05 after 18 hrs by twofold serial microdilution method", "format": "functional", "outline": "as §2"}, "Staphylococcus aureus [22]": {"test_system": "Staphylococcus aureus", "assay": "Antimicrobial activity against Staphylococcus aureus NCTC 4163 after 18 hrs by twofold serial microdilution method", "format": "functional", "conditions": "NCTC 4163, 18 h"}, "[23]": {"test_system": "Staphylococcus epidermidis", "assay": "Ratio of ciprofloxacin MIC to compound MIC for hospital methicillin-resistant Staphylococcus epidermidis 63/04 after 18 hrs by twofold serial microdilution method", "format": "functional", "outline": "as §2"}, "Staphylococcus aureus [24]": {"test_system": "Staphylococcus aureus", "assay": "Antimicrobial activity against hospital methicillin-resistant Staphylococcus aureus 80/05 after 18 hrs by twofold serial microdilution method", "format": "functional", "conditions": "80/05, 18 h", "outline": "as §3"}, "[25]": {"test_system": "Mammalian orthoreovirus 1", "assay": "Antiviral activity against Reovirus type-1 ATCC VR-214 infected in BHK cells assessed as protection against virus-induced cytopathogenicity after 3 to 4 days by MTT assay", "format": "functional, cell-based", "conditions": "Mammalian orthoreovirus 1, ATCC VR-214, BHK", "outline": "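Cells seeded in 96-well plates (BHK 5x10^4, MDBK 3x10^4 cells/well), grown overnight to confluence, infected at m.o.i. 0.01 (BHK for Reo-1, MDBK for BVDV); serial compound dilutions in maintenance medium with 0.5% inactivated FBS added after 1 h; viability by MTT after 3–4 days at 37°C; EC50 for 50% protection by linear regression.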"}, "[26]": {"test_system": "Staphylococcus epidermidis", "assay": "Antimicrobial activity against hospital methicillin-resistant Staphylococcus epidermidis 63/04 after 18 hrs by twofold serial microdilution method", "format": "functional", "conditions": "63/04, 18 h", "outline": "as §3"}, "[27]": {"assay": "Cytotoxicity against human MT4 cells", "format": "cell-based"}, "Staphylococcus aureus [28]": {"test_system": "Staphylococcus aureus", "assay": "Ratio of ciprofloxacin MIC to compound MIC for hospital methicillin-resistant Staphylococcus aureus 57/05 after 18 hrs by twofold serial microdilution method", "format": "functional", "outline": "as §2"}, "Staphylococcus aureus [29]": {"test_system": "Staphylococcus aureus", "assay": "Antimicrobial activity against hospital methicillin-resistant Staphylococcus aureus 54/05 after 18 hrs by twofold serial microdilution method", "format": "functional", "conditions": "54/05, 18 h", "outline": "as §3"}},
  "data": [
    {"molecule": "FC(F)(F)c1cccc(NC(=S)NCCc2ccccc2)c1", "values": [
      {"measurement": "zone of inhibition at 400 µg/disc", "setting": "Bacillus subtilis", "result": 16, "unit": "mm"},
      {"measurement": "MIC", "setting": "[1]", "result": 100, "unit": "µg/mL"},
      {"measurement": "Ratio", "setting": "Staphylococcus aureus [2]", "result": 128},
      {"measurement": "Ratio", "setting": "[3]", "result": 128},
      {"measurement": "MIC", "setting": "[4]", "result": 8, "unit": "µg/mL"},
      {"measurement": "EC50", "setting": "Vaccinia virus", "result": "> 46", "unit": "µM"},
      {"measurement": "MIC", "setting": "[5]", "result": 16, "unit": "µg/mL"},
      {"measurement": "MIC", "setting": "[6]", "result": 16, "unit": "µg/mL"},
      {"measurement": "MIC", "setting": "[7]", "result": 8, "unit": "µg/mL"},
      {"measurement": "Ratio", "setting": "[8]", "result": 128},
      {"measurement": "EC50", "setting": "Yellow fever virus", "result": "> 29", "unit": "µM"},
      {"measurement": "MIC", "setting": "[9]", "result": 16, "unit": "µg/mL"},
      {"measurement": "EC50", "setting": "[10]", "result": "> 46", "unit": "µM"},
      {"measurement": "Ratio", "setting": "[11]", "result": 128},
      {"measurement": "zone of inhibition at 400 µg/disc", "setting": "Staphylococcus aureus [12]", "result": 15, "unit": "mm"},
      {"measurement": "EC50", "setting": "[13]", "result": "> 8.8", "unit": "µM"},
      {"measurement": "Ratio", "setting": "Staphylococcus aureus [14]", "result": 128},
      {"measurement": "MIC", "setting": "[15]", "result": 8, "unit": "µg/mL"},
      {"measurement": "MIC", "setting": "Staphylococcus aureus [16]", "result": 8, "unit": "µg/mL"},
      {"measurement": "MIC", "setting": "Staphylococcus aureus [17]", "result": 8, "unit": "µg/mL"},
      {"measurement": "MIC", "setting": "Staphylococcus aureus [18]", "result": 8, "unit": "µg/mL"},
      {"measurement": "MIC", "setting": "[19]", "result": 8, "unit": "µg/mL"},
      {"measurement": "zone of inhibition at 400 µg/disc", "setting": "Micrococcus luteus", "result": 18, "unit": "mm"},
      {"measurement": "zone of inhibition at 400 µg/disc", "setting": "[20]", "result": 17, "unit": "mm"},
      {"measurement": "Ratio", "setting": "Staphylococcus aureus [21]", "result": 128},
      {"measurement": "MIC", "setting": "Staphylococcus aureus [22]", "result": 8, "unit": "µg/mL"},
      {"measurement": "Ratio", "setting": "[23]", "result": 128},
      {"measurement": "MIC", "setting": "Staphylococcus aureus [24]", "result": 8, "unit": "µg/mL"},
      {"measurement": "EC50", "setting": "[25]", "result": "> 29", "unit": "µM"},
      {"measurement": "MIC", "setting": "[26]", "result": 8, "unit": "µg/mL"},
      {"measurement": "CC50", "setting": "[27]", "result": 8.8, "unit": "µM"},
      {"measurement": "Ratio", "setting": "Staphylococcus aureus [28]", "result": 128},
      {"measurement": "MIC", "setting": "Staphylococcus aureus [29]", "result": 8, "unit": "µg/mL"}
    ]}
  ]
}
